Test results published in ChEMBL document CHEMBL1144767, “Characterization of chemical libraries for luciferase inhibitory activity” (J Med Chem, 2008).
Active and inactive are the calls of the source. The rule behind the calls is not given here.

How the values were obtained:
[1] = biological target: T1, Luciferin 4-monooxygenase (Photinus pyralis, UniProt P08659); assay: Inhibition of Photinus pyralis luciferase by BrightGlo reporter gene assay
Method in brief: (§1)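 5 nM purified P. pyralis luciferase in SteadyGlo or BrightGlo reporter-gene reagent; no extra ATP or D-luciferin added. 1536-well luminescence. Curves from 16 two-fold concentrations in duplicate, repeated on two or three separate days.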

[2] = biological target: Luciferin 4-monooxygenase (Photinus pyralis) (UniProt P08659); assay: Inhibition of […] luciferase at 100 uM
Chain of Luciferin 4-monooxygenase (Photinus pyralis) (P08659 whole entry): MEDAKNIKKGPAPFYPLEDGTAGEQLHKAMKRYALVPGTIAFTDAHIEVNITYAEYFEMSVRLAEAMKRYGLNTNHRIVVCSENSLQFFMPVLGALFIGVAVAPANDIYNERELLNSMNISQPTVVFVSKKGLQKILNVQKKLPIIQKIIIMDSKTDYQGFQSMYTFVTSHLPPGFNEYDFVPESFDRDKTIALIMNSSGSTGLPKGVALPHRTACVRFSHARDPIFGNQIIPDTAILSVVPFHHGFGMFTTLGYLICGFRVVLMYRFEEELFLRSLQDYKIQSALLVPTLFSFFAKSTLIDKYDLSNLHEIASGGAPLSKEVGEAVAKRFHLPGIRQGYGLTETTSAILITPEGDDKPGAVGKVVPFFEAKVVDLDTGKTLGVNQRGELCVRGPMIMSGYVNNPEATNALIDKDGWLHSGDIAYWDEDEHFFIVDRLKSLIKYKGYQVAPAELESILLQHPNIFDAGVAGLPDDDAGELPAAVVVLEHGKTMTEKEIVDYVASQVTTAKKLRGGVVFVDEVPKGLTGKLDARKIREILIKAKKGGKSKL
Method in brief: (§2)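 Light attenuation in two-chamber quartz cuvette at room temperature. One half holds the reaction, the other holds compound in the same buffer. Firefly reaction: 100 µM ATP and D-luciferin, 100 nM enzyme, 5 nm slit. Renilla reaction: 50 µM coelenterazine, 100 nM enzyme, 10 nm slit. Emission scanned 400–700 nm in 2 nm steps, 0.1 s integration. Compounds 2-fold diluted from 100 µM.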

[3] = biological target: T1, Luciferin 4-monooxygenase; assay: Inhibition of Photinus pyralis luciferase by PK-Light assay
[4] = biological target: T1, Luciferin 4-monooxygenase; assay: Inhibition of Photinus pyralis luciferase by Easy lite assay
Method in brief: (§3)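 Detection by 2 µL of EasyLite or Kinase-Glo reagent (Kinase-Glo containing P. pennsylvanica luciferase). 1536-well luminescence. 16 two-fold concentrations, duplicate wells, repeated on two or three days.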

[5] = biological target: T1, Luciferin 4-monooxygenase; assay: Inhibition of Photinus pyralis luciferase
[6] = biological target: T1, Luciferin 4-monooxygenase; assay: Inhibition of Photinus pyralis luciferase by Steady-Glo reporter gene assay; method in brief: as §1
[7] = biological target: T2, Luciferin 4-monooxygenase (Photuris pensylvanica, UniProt Q27757); assay: Inhibition of luciferase Photuris pennsylvanica by Promega Kinase-Glo assay; method in brief: as §3
T2 sequence (Q27757 whole entry): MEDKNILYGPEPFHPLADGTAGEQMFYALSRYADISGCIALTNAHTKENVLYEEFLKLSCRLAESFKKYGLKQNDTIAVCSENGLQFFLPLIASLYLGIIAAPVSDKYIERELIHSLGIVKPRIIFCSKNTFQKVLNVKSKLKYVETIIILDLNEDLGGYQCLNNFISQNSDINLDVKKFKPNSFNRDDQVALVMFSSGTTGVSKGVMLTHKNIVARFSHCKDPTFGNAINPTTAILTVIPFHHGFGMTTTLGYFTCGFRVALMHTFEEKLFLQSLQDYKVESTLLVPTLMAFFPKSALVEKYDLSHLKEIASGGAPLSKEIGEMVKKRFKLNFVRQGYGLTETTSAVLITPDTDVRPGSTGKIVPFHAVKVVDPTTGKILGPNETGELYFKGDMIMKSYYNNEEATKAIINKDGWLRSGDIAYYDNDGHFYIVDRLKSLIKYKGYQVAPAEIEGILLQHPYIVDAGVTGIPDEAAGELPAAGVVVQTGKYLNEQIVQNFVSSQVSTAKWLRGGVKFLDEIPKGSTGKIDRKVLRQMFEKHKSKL

[8] = Inhibition of Renilla reniformis luciferase
Renilla reniformis = assay: Inhibition of Renilla reniformis luciferase at 20 uM assessed as quenching of luminescence; parameters: scale not given: the % may be the effect or the level left; method in brief: as §2
[9] = biological target: Luciferin 4-monooxygenase (Photinus pyralis) (UniProt P08659); assay: Inhibition of […] luciferase at 20 uM assessed as quenching of luminescence; parameters: scale not given: the % may be the effect or the level left; method in brief: as §2

T1 sequence (P08659 whole entry): as the sequence (P08659 whole entry) above

Cc1ccc(O)c(/N=N/c2ccccc2)n1
IC50 [1]: 2 µM | Activity [2]: inactive | IC50 [3]: 1.7 µM | IC50 [4]: 1.26 µM | IC50 [5]: 4.5 µM | IC50 [6]: 1.6 µM | IC50 [7]: 1.8 µM | IC50 [8]: 36 µM

Cc1cc(-c2ccc(/N=N/c3ccc4c(S(=O)(=O)O)cc(S(=O)(=O)O)c(N)c4c3O)c(C)c2)ccc1/N=N/c1ccc2c(S(=O)(=O)O)cc(S(=O)(=O)O)c(N)c2c1O [EVANS BLUE]
IC50 [1]: 17 µM | IC50 [3]: 6.9 µM | IC50 [4]: 7.6 µM | IC50 [5]: 1.7 µM | IC50 [6]: 22 µM | IC50 [7]: 20 µM | IC50 [8]: 10 µM | Activity (Renilla reniformis): 50% | Activity [9]: 50%
